Two compounds from ChEMBL document CHEMBL1147377, “Knerachelins A and B, antibacterial phenylacylphenols from Knema furfuracea” (1993) can be followed below.

SMILES strings stand for the structures. ≈ marks a conversion by molar mass, not a printed value. Calls of active or inactive are those of the source. The rule behind the calls is not given here.

The subject of one experiment is Klebsiella pneumoniae. Nature of the experiment: Antibacterial activity against Klebsiella pneumoniae IP 7824 caroli after 24 hrs by agar dilution method. The format is functional. The procedure, abridged: (§1)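 MIC by microplate titration in agar medium (agar dilution). Compounds dissolved in DMSO. Incubation at 37° for 24 h (the 24 h/37° conditions are stated for the bioguiding agar diffusion test against S. aureus 209 P).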
For orientation: In agar dilution, organisms are placed on agar that contains the substance at set levels.

For another experiment, the system named is Enterococcus faecalis. Nature of the experiment: Antibacterial activity against Enterococcus faecalis ATCC 29212 after 24 hrs by agar dilution method. The format is functional. The settings on record: ATCC 29212, 24 h. The procedure, abridged:
as §1

Experiment [1] concerns Staphylococcus aureus. The experiment can be described thus: Antibacterial activity against Staphylococcus aureus V. de G. 26109 after 24 hrs by agar dilution method. Format: functional. The procedure, abridged: as §1
The subject of experiment [2] is Streptococcus pneumoniae. The experiment can be described thus: Antibacterial activity against Streptococcus pneumoniae 6254.013 after 24 hrs by agar dilution method. The format is functional. The procedure, abridged:
as §1

The test system of another experiment is Salmonella typhimurium. The experiment can be described thus: Antibacterial activity against Salmonella Typhimurium IPL after 24 hrs by agar dilution method. Format: functional, Salmonella enterica subsp. enterica serovar Typhimurium. As to conditions: Salmonella enterica. The procedure, abridged:
as §1

A further experiment relates to Serratia marcescens. Nature of the experiment: Antibacterial activity against Serratia marcescens Guilpin 759 after 24 hrs by agar dilution method. Format: functional. The procedure, abridged: as §1
Another experiment has as its system Klebsiella aerogenes. The experiment can be described thus: Antibacterial activity against Enterobacter aerogenes HM12 after 24 hrs by agar dilution method. The format is functional. The procedure, abridged: as §1
In the next experiment the test system is Pseudomonas aeruginosa. Nature of the experiment: Antibacterial activity against Pseudomonas aeruginosa IPA 237 after 24 hrs by agar dilution method. The format is functional. The procedure, abridged: as §1
In experiment [3] the test system is Nucleic Acid. Nature of the experiment: Induction of phiX174 replicative form 1 template DNA cleavage at 48 ug after 1 hr by propidium iodide staining. Format: nucleic-acid assay. The procedure, abridged:
(§2)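 Reaction at pH 7.5, 15 µl final, with 50 mM sodium cacodylate, 100 ng ΦX174 RF I DNA and CuSO4 120 µM plus sample (24 or 48 µg). Incubated 1 h at 25°, stopped with EDTA. Run on 0.8% agarose at 80 V for 1.5 h in Tris-borate pH 8.0. Stained with propidium iodide 0.5 µg/ml; form II DNA scored.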

Experiment [4] has as its system Staphylococcus aureus. Nature of the experiment: Antibacterial activity against Staphylococcus aureus Duc after 24 hrs by agar dilution method. The format is functional. The procedure, abridged: as §1
In experiment [5] the test system is Escherichia coli. The experiment can be described thus: Antibacterial activity against Escherichia coli V 2019 after 24 hrs by agar dilution method. Format: functional. The procedure, abridged: as §1
For another experiment, the system named is Enterococcus faecium. Nature of the experiment: Antibacterial activity against Enterococcus faecium ATCC 19581 after 24 hrs by agar dilution method. The format is functional. The settings on record: ATCC 19581, 24 h. The procedure, abridged:
as §1

The subject of a further experiment is Streptococcus. Nature of the experiment: Antibacterial activity against Streptococcus A Dig 7 after 24 hrs by agar dilution method. The format is functional. The procedure, abridged:
as §1

Experiment [6] has as its system Escherichia coli. The experiment can be described thus: Antibacterial activity against Escherichia coli NIHJ-JC2 after 24 hrs by agar dilution method. The format is functional. The procedure, abridged: as §1
Experiment [7] has as its system Staphylococcus aureus. Nature of the experiment: Antibacterial activity against Staphylococcus aureus Duchaussoy after 24 hrs by agar dilution method. Format: functional. The procedure, abridged:
as §1

The subject of experiment [8] is Staphylococcus aureus. Nature of the experiment: Antibacterial activity against Staphylococcus aureus IP 8203 after 24 hrs by agar dilution method. The format is functional. The procedure, abridged: as §1
The subject of experiment [9] is Staphylococcus aureus. The experiment can be described thus: Antibacterial activity against Staphylococcus aureus ATCC 25923 after 24 hrs by agar dilution method. The settings on record: ATCC 25923, 24 h. Format: functional. The procedure, abridged:
as §1

The subject of experiment [10] is Streptococcus pneumoniae. Nature of the experiment: Antibacterial activity against Streptococcus pneumoniae 6176-23F after 24 hrs by agar dilution method. The format is functional. The procedure, abridged: as §1
The subject of experiment [11] is Streptococcus pneumoniae. Nature of the experiment: Antibacterial activity against Streptococcus pneumoniae 4314-03 after 24 hrs by agar dilution method. The format is functional. The procedure, abridged: as §1
Experiment [12] concerns Staphylococcus aureus. The experiment can be described thus: Antibacterial activity against Staphylococcus aureus 209P ATCC 6538 after 24 hrs by agar dilution method. The format is functional. The procedure, abridged: as §1
Experiment [13] concerns Nucleic Acid. Nature of the experiment: Induction of phiX174 replicative form 1 template DNA cleavage at 24 ug after 1 hr by propidium iodide staining. The format is nucleic-acid assay. The procedure, abridged:
as §2

With `COc1cc(O)c(C(=O)CCCCc2ccccc2)c(O)c1` [KNERACHELIN A], the MIC was over 128 µg/mL with Klebsiella pneumoniae; 32 µg/mL (≈ 107 µM) with Enterococcus faecalis; 8 µg/mL (≈ 26.6 µM) in the experiment on Staphylococcus aureus [1]; 8 µg/mL (≈ 26.6 µM) in the experiment with Streptococcus pneumoniae [2]; over 128 µg/mL in the experiment with Salmonella typhimurium; over 128 µg/mL in the experiment with Serratia marcescens. The MIC was over 128 µg/mL in the experiment with Klebsiella aerogenes; over 128 µg/mL in the experiment with Pseudomonas aeruginosa; 8 µg/mL (≈ 26.6 µM) in the experiment with Staphylococcus aureus [4]; over 128 µg/mL against Escherichia coli [5]; 32 µg/mL (≈ 107 µM) against Enterococcus faecium; 8 µg/mL (≈ 26.6 µM) in the experiment on Streptococcus. Besides, the minimal inhibitory concentration (MIC) is over 128 µg/mL against Escherichia coli [6]; 8 µg/mL (≈ 26.6 µM) against Staphylococcus aureus [7]; 8 µg/mL (≈ 26.6 µM) against Staphylococcus aureus [8]; 8 µg/mL (≈ 26.6 µM) against Staphylococcus aureus [9]; 8 µg/mL (≈ 26.6 µM) with Streptococcus pneumoniae [10]; 8 µg/mL (≈ 26.6 µM) against Streptococcus pneumoniae [11]. In the experiment on Staphylococcus aureus [12], this compound gave an MIC of 8 µg/mL (≈ 26.6 µM). For the same compound, in the experiment with Nucleic Acid [3], the outcome was inactive.
With `O=C(CCCCc1ccccc1)c1c(O)cccc1O` [KNERACHELIN B], the minimum inhibitory concentration (MIC) was over 128 µg/mL in the experiment on Klebsiella pneumoniae; 16 µg/mL (≈ 59.2 µM) in the experiment on Enterococcus faecalis; 4 µg/mL (≈ 14.8 µM) in the experiment on Staphylococcus aureus [1]; 8 µg/mL (≈ 29.6 µM) in the experiment with Streptococcus pneumoniae [2]; over 128 µg/mL in the experiment on Salmonella typhimurium; over 128 µg/mL against Serratia marcescens. The MIC was over 128 µg/mL in the experiment with Klebsiella aerogenes; over 128 µg/mL against Pseudomonas aeruginosa; 4 µg/mL (≈ 14.8 µM) against Staphylococcus aureus [4]; over 128 µg/mL in the experiment with Escherichia coli [5]; 16 µg/mL (≈ 59.2 µM) with Enterococcus faecium; 4 µg/mL (≈ 14.8 µM) against Streptococcus. For the same compound, the MIC was over 128 µg/mL with Escherichia coli [6]; 4 µg/mL (≈ 14.8 µM) in the experiment on Staphylococcus aureus [7]; 4 µg/mL (≈ 14.8 µM) in the experiment on Staphylococcus aureus [8]; 4 µg/mL (≈ 14.8 µM) in the experiment with Staphylococcus aureus [9]; 8 µg/mL (≈ 29.6 µM) against Streptococcus pneumoniae [10]; 8 µg/mL (≈ 29.6 µM) against Streptococcus pneumoniae [11]. The same compound yielded a minimal inhibitory concentration (MIC) against Staphylococcus aureus [12] of 4 µg/mL (≈ 14.8 µM). For the same compound, the result in the experiment with Nucleic Acid [13] was inactive.

As a reminder, the MIC is the lowest concentration found to suppress growth.
